# Assay outcomes (PubChem BioAssay)
# Shown are actives, neighbours in structure and some others; about 3.4% of the full set was active somewhere.
# TMEM16A act: activates or potentiates the mouse TMEM16A chloride channel; B-score at 10 µM; 0.3% of 340,000 active; Q8BHY3; HEK293 TMEM16A/YFP-H148Q/I152L, iodide quench fluorescence; stronger effect = lower value; AID 623877;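 active = fluorescence-ratio B-score plate-corrected deviation score at least 3 library SD below zero, with starting fluorescence score within 5 deviations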;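 note: channel opened by trigger with iodide after compound preincubation; score built on the fluorescence ratio of max minus min over baseline; more negative score means more quench and so TMEM16A activation or potentiation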
# MC4R ag barr: agonists of human melanocortin 4 receptor (MC4R) beta-arrestin. U2OS MC4R beta-arrestin complementation, luminescence; percent of melanotan II response, DMSO zero. activation, % at 8.9 µM. 0.98% of 360,000 active. AID 540308;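 active = activation above a per-plate cutoff, the mean activation of sample wells on that plate plus 3 SD, cut at about 8% in these data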
# HTR2A ag: agonists of mouse serotonin 5-HT2A receptor (HTR2A) | AID 624169 | P35363 | 0.66% of 360,000 active | CHO-K1 mHTR2A beta-arrestin complementation, luminescence; percent of 30 µM serotonin response | activation, % at 7.6 µM;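 active = activation above a run cutoff, the mean activation of all tested compounds plus 3 SD, cut at about 14% in these data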;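 note: 0% = plate median of compound wells and 100% = 30 µM serotonin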
# TMEM16A inh: blocks the mouse calcium-activated chloride channel TMEM16A; Q8BHY3; HEK293 TMEM16A/YFP iodide influx fluorescence, ionomycin; normalized B-score (activity score, 25-100; higher = stronger inhibition) at 10 µM; 1.2% of 310,000 active;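 active = ratio plate-corrected score three or more library SD toward inhibition, starting fluorescence score within five deviations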;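 note: score derived from kinetic fluorescence span divided by baseline fluorescence per well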
# MIN6 prolif: inducers of beta-cell replication in MIN6 cells. MIN6 cells proliferation, ATPlite luminescence, 48 h; cells starved in 0.2% serum; 100% = growth in 10% serum. 0.29% of 330,000 active. AID 2380. proliferation, % at 10 µM;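 active = compounds whose signal lies at least 3.5 SD above the mean of all wells on their plate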;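 note: 0% = DMSO-treated cells in low-serum medium and 100% = 10% serum control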
# MC4R antag cAMP: antagonists of human melanocortin 4 receptor (MC4R); 0.48% of 360,000 active; inhibition, % at 6.5 µM; P32245; MC4R-expressing cells, MTII-stimulated cAMP, LANCE TR-FRET; AID 540295;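 active = inhibition above its plate's cutoff, the mean of tested wells on that plate plus 3 SD, cut at about 29% in these data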;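 note: 0% = Melanotan II alone and 100% = Melanotan II plus saturating MCL0020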
#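 Assay system: U2OS cells stably expressing human melanocortin 4 receptor (MC4R) / Dosing: 6.5 µM / Timing: compound 30 min, challenge 1 h, detection 1 h / Measured by: Eu-cAMP/anti-cAMP TR-FRET, emission 671 nm / Replicates: singlicate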
# TMEM16A reconf: TMEM16A (mouse) chloride channel inhibition, re-confirmation. shares compounds with TMEM16A inh. 39% of 2,300 active. AID 652189. inhibition, % at 10 µM. HEK293 TMEM16A/YFP-H148Q, iodide quench fluorescence; ionomycin added to raise cell calcium;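 active = mean duplicate percent inhibition, scaled so buffer wells are 0 and the reference blocker 100, over three buffer SD above buffer mean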
# TMEM16A Ca cntr: counter-screen for TMEM16A inhibitors: effect on calcium mobilization. shares compounds with TMEM16A inh. 2% of 2,300 active. calcium response (% of ionomycin), % at 10 µM. TMEM16A/YFP HEK293, Fluo4 calcium mobilization;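 active = duplicate-averaged calcium signal over 20% of the ionomycin maximum, relative to buffer baseline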;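 note: each well's signal is peak minus trough fluorescence divided by its pre-addition baseline; 0% = buffer wells and 100% = ionomycin wells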
# YFP-HEK293 quench: counter-screen for TMEM16A inhibitors: effect in parental YFP-HEK293 cells; shares compounds with TMEM16A inh; iodide YFP quench, ionomycin; YFP ratio F(max-min)/F0 at 10 µM; 2,300 tested, under 10 active;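 active = yellow fluorescent protein signal ratio exceeding the buffer control mean by over 5 SD of those controls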;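 note: ratio is mean of duplicate wells from kinetic YFP trace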
# ClC-1 inh: rat ClC-1 inhibition, TMEM16A specificity screen. shares compounds with TMEM16A inh. CHO ClC-1-YFP, iodide influx fluorescence quench; iodide control reads 0, buffer control 100. ratio percent, % at 10 µM. 2,300 tested, under 10 active;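 active = duplicate-mean ratio percent above the mean of iodide-only control wells, which defines zero, plus 5 of their SD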;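 note: higher percent means stronger block of ClC-1 iodide influx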
# Target sequence (P35524 whole entry, looked up): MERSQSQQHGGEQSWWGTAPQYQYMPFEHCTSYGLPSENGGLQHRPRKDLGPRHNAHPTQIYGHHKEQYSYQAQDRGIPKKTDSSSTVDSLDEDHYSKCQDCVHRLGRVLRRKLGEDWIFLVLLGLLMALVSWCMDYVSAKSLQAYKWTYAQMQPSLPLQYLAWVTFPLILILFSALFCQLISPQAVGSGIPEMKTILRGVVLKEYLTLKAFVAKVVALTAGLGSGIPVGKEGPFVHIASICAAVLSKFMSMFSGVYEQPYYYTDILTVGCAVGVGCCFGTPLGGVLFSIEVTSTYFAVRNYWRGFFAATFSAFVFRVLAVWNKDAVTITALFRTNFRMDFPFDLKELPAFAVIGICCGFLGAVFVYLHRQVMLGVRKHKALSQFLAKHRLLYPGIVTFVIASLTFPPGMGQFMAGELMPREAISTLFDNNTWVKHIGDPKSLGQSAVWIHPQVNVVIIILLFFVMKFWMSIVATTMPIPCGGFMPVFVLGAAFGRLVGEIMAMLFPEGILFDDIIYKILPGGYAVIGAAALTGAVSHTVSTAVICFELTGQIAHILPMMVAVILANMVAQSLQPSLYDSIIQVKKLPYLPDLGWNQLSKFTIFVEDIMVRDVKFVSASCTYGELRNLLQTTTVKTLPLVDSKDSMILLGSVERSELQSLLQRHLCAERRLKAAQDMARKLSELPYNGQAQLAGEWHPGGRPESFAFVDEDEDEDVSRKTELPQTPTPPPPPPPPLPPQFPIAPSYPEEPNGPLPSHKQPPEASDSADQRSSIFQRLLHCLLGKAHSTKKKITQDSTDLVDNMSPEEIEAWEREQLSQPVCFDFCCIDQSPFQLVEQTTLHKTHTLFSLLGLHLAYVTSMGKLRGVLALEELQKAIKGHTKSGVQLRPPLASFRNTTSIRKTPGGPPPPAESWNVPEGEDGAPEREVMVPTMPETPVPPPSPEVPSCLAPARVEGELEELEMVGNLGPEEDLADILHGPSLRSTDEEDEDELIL
# Active calls of the source: *; i = inactive; · = no result given.
SMILES,TMEM16A act,MC4R ag barr,HTR2A ag,TMEM16A inh,MIN6 prolif,MC4R antag cAMP,TMEM16A reconf,TMEM16A Ca cntr,YFP-HEK293 quench,ClC-1 inh
Cc1noc(C)c1COC(=O)c1cccc(S(=O)(=O)N2c3ccccc3CC2C)c1 (centres undefined),i,-1,-1,100*,-2,9,25%*,i,-1,-18
O=C(COC(=O)c1ccc(Cl)nc1)NC1CCCCCC1,i,-1,4,·,2,2,·,·,·,·
CNCCNC[C@H](Cc1cccc2ccccc12)NCCc1ccccc1,i,1,-2,·,-6,1,·,·,·,·
COc1cccc(N2C(=O)Nc3ccc(Br)cc3C2(O)C(=O)NCCCOC(C)C)c1 (centres undefined),i,0,2,i,2,18,·,·,·,·
N#Cc1ccc(NC(=O)C2=COCCO2)cc1,i,-2,0,·,-4,-2,·,·,·,·
Cc1ccnc(NC(=S)N2CCN(c3cccc(C(F)(F)F)c3)CC2)c1,i,-3,4,25*,0,13,18%*,i,-1.1,-12
CCOC(=O)CCC(NC(=O)c1ccc(NCN2C(=O)c3ccccc3C2=O)cc1)C(=O)OCC (centres undefined),i,0,1,i,-1,-20,·,·,·,·
Nc1c(C(=O)N/N=C/c2cccnc2)oc2nc(-c3ccccc3)cc(-c3ccco3)c12,i,2,4,i,0,-1,i,i,-1.1,1
CCN1C(=O)C(CC(=O)Nc2ccc(F)cc2)N(CCc2ccc(OC)cc2)C1=S (centres undefined),i,3,0,25*,-5,-2,i,i,-0.96,-1
COc1ccc(NS(=O)(=O)c2ccc(OC)c(NC(=O)CNC(=O)c3ccc(OC)cc3)c2)cc1,i,-2,-5,·,-3,3,·,·,·,·
N#CCSc1nnc(COc2ccccc2)n1-c1ccccc1,i,0,-5,25*,-1,4,i,i,-1.1,6
O=C(O)c1cc([N+](=O)[O-])ccc1NCc1ccccn1,i,-2,0,i,0,5,·,·,·,·
COc1ccc([N+](=O)[O-])cc1NC(=O)c1ccc(-n2nc(C)cc2C)cc1,i,-1,-4,i,-1,9,·,·,·,·
COc1ccc(NC(=O)COc2nsnc2N2CCCCC2)cc1,i,0,5,i,0,7,·,·,·,·
O=C(C1CCC(CNS(=O)(=O)c2ccccc2)CC1)N1CCOCC1 (centres undefined),i,-2,2,25*,0,4,i,i,-1,-8
N#CC1(Cc2ccccc2)c2ccccc2C=CN1C(=O)c1ccccc1 (centres undefined),i,-1,-1,100*,-4,9,i,i,-1.2,-12
O=C(Nc1cccc(S(=O)(=O)N2CCCCC2)c1)c1ccc(OCC2CCCO2)cc1 (centres undefined),i,-2,-4,25*,0,4,i,i,-1,-14
O=C(Nn1c(C2CCCCC2)nc2ccccc2c1=O)c1ccc(Cl)c([N+](=O)[O-])c1,i,1,0,25*,-6,17,22%*,i,-1.1,-9
CCCCOC(=O)C1Cc2ccccc2C(=O)O1 (centres undefined),i,-3,3,100*,1,11,i,i,-0.91,7
COC(=O)c1c(C)oc2ccc(N(C(=O)c3ccncc3)S(=O)(=O)c3ccccc3)cc12,i,0,11,i,-4,11,·,·,·,·
c1ccc(CN2CCC3CC2c2cc(N4CCOCC4)ccc23)cc1 (centres undefined),·,1,-1,·,·,0,·,·,·,·
CCOC(=O)C(=O)N(CC)C1CCS(=O)(=O)C1 (centres undefined),i,0,0,100*,-1,-1,i,i,-1,-17
COC(=O)COc1ccc(S(=O)(=O)Nc2ccc3c(c2)OCCO3)cc1C,i,-2,5,25*,-2,7,18%*,i,-1,-6
COc1ccc(OCC(=O)Nc2c(C)ccc3nsnc23)cc1,i,-4,-2,i,-3,-3,·,·,·,·
Cc1cc(C)cc(CC(=O)N2CCC2(C)C(=O)NS(=O)(=O)c2cc(C)ccc2F)c1 (centres undefined),·,0,2,·,·,5,·,·,·,·
SMILES,TMEM16A act,MC4R ag barr,HTR2A ag,TMEM16A inh,MIN6 prolif,MC4R antag cAMP,TMEM16A reconf,TMEM16A Ca cntr,YFP-HEK293 quench,ClC-1 inh
CN(CC(=O)Nc1cccc(F)c1)C(=O)Cc1n[nH]c(=O)c2ccccc12,i,-2,9,i,-1,6,·,·,·,·
C[C@@H](C(=O)N1CCN(Cc2ccc3c(c2)OCO3)CC1)n1nnc2ccccc2c1=O,i,-3,-5,i,-2,8,·,·,·,·
Cc1ccc2oc(C(=O)N(C)Cc3ccc(C)o3)c(C)c2c1,i,-2,-7,i,1,12,·,·,·,·
O=C(NCCc1cn2ccccc2n1)c1cc(COc2ccc3ncccc3c2)on1,i,-2,7,100*,-7,-4,19%*,i,-1.1,-29
CCOC(=O)Cn1c(CN(C)Cc2ccccc2)nc2c1c(=O)n(C)c(=O)n2C,i,-1,-5,100*,-2,3,i,i,-1.2,-11
Nc1nn(S(=O)(=O)c2cccc3nsnc23)cc1-c1ccc(Br)cc1,i,-2,-3,25*,-3,0,i,i,-1,2
CN1CCN(C(=O)c2ccc(Cc3cn(C)c4ccccc34)nc2)CC1,·,1,-5,·,·,27,·,·,·,·
COc1ccc(N(CC(=O)NC2CCCC2)C(=O)Cn2nnc(-c3ccc(C)cc3)n2)cc1,i,1,-1,25*,-3,2,i,i,-0.93,-4
O=c1ccn(Cc2ccccc2)c(SCc2ccccc2)n1,i,0,2,·,·,8,·,·,·,·
